Laboratory results taken from ChEMBL document CHEMBL5303300, “EUbOPEN Chemogenomics Library - Multiplex” (2023).
Where “and” joins values, the source holds several entries; their conditions need not be identical. Identical values can stand only once.

Tested on: Fibroblast
Assay: Multiplex assay against human fibroblast
Assay type: toxicity, cell-based
Settings: number of replicates 2
How it was run: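 Hoechst33342, BioTracker Green Microtubule Cytoskeleton Dye, MitoTracker Red and Annexin V Alexa Fluor 680 were added to live cells at seeding, and imaging on a CQ1 microscope at 37°C and 5% CO2 followed compound addition. Gating by CellPathfinder machine learning separated cells into Hoechst high-intensity objects or normal cells, then normal cells into healthy, pyknosed or fragmented nuclei, then pyknosed cells into mitotic or apoptotic. Per cents of healthy-nucleus cells are reported for the tubulin, mitochondrial-mass and membrane-permeability phenotypes.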

[1] = 12 h, 1 µM, compound concentration 1 uM
[2] = 12 h, 10 µM, compound concentration 10 uM
[3] = 24 h, 1 µM, compound concentration 1 uM
[4] = 24 h, 10 µM, compound concentration 10 uM
[5] = 48 h, 1 µM, compound concentration 1 uM
[6] = 48 h, 10 µM, compound concentration 10 uM
[7] = 12 h, 0 µM, compound concentration 0 uM
[8] = 24 h, 0 µM, compound concentration 0 uM
[9] = 48 h, 0 µM, compound concentration 0 uM

With `O=C1NC(=O)C(c2ccccc2[N+](=O)[O-])=C1Nc1ccc(O)c(Cl)c1` the “Population Fragmented Nuclei (%)” value [1] was 10% and 18%, the “Population Healthy Nuclei (%)” value [1] was 77% and 65% and the “Population Hoechst High Intensity Objects (%)” value [1] was 0%. For the same compound, the “Population Membrane Permeable-Phenotype (%)” value [1] was 3% and 7%, the “Population Mitochondria Different-Phenotype (%)” value [1] was 1% and 0% and the “Population Mitotic Cells (%)” value [1] was 87% and 53%. For the same compound, the “Population Normal (%)” value [1] was 100% and 99%, the “Population Pyknosed Nuclei (%)” value [1] was 11% and 16% and the “Population Tubulin-Different-Phenotype (%)” value [1] was 4% and 9%. The “Population Apoptotic (%)” value [2] was 46% and 47%, the “Population Fragmented Nuclei (%)” value [2] was 8% and 12% and the “Population Healthy Nuclei (%)” value [2] was 82% and 80%. The “Population Hoechst High Intensity Objects (%)” value [2] was 0%, the “Population Membrane Permeable-Phenotype (%)” value [2] was 1% and 2% and the “Population Mitochondria Different-Phenotype (%)” value [2] was 0% and 1%. The “Population Mitotic Cells (%)” value [2] was 53% and 52%, the “Population Normal (%)” value [2] was 100% and the “Population Pyknosed Nuclei (%)” value [2] was 9% and 7%. The “Population Tubulin-Different-Phenotype (%)” value [2] was 6% and 5%, the “Population Apoptotic (%)” value [3] was 45% and 57% and the “Population Fragmented Nuclei (%)” value [3] was 10% and 17%. For the same compound, the “Population Healthy Nuclei (%)” value [3] was 84% and 74%, the “Population Hoechst High Intensity Objects (%)” value [3] was 0% and the “Population Membrane Permeable-Phenotype (%)” value [3] was 2% and 4%. For the same compound, the “Population Mitochondria Different-Phenotype (%)” value [3] was 0% and 1%, the “Population Mitotic Cells (%)” value [3] was 54% and 42% and the “Population Normal (%)” value [3] was 100%. For the same compound, the “Population Pyknosed Nuclei (%)” value [3] was 5% and 8%, the “Population Tubulin-Different-Phenotype (%)” value [3] was 5% and 7% and the “Population Apoptotic (%)” value [4] was 40% and 37%. For the same compound, the “Population Fragmented Nuclei (%)” value [4] was 12% and 11%, the “Population Healthy Nuclei (%)” value [4] was 81% and 84% and the “Population Hoechst High Intensity Objects (%)” value [4] was 0%. The “Population Membrane Permeable-Phenotype (%)” value [4] was 2% and 3%, the “Population Mitochondria Different-Phenotype (%)” value [4] was 0% and 1% and the “Population Mitotic Cells (%)” value [4] was 60% and 62%. The “Population Normal (%)” value [4] was 100%, the “Population Pyknosed Nuclei (%)” value [4] was 6% and 3% and the “Population Tubulin-Different-Phenotype (%)” value [4] was 7% and 2%. The “Population Apoptotic (%)” value [5] was 35% and 46%, the “Population Fragmented Nuclei (%)” value [5] was 12% and 19% and the “Population Healthy Nuclei (%)” value [5] was 81% and 73%. For the same compound, the “Population Hoechst High Intensity Objects (%)” value [5] was 0%, the “Population Membrane Permeable-Phenotype (%)” value [5] was 1% and 2% and the “Population Mitochondria Different-Phenotype (%)” value [5] was 0%. The “Population Mitotic Cells (%)” value [5] was 64% and 53%, the “Population Normal (%)” value [5] was 100% and the “Population Pyknosed Nuclei (%)” value [5] was 6%. The “Population Tubulin-Different-Phenotype (%)” value [5] was 3% and 2%, the “Population Apoptotic (%)” value [6] was 33% and 75% and the “Population Fragmented Nuclei (%)” value [6] was 6% and 11%. The “Population Healthy Nuclei (%)” value [6] was 91% and 84%, the “Population Hoechst High Intensity Objects (%)” value [6] was 0% and the “Population Membrane Permeable-Phenotype (%)” value [6] was 3% and 0%. For the same compound, the “Population Mitochondria Different-Phenotype (%)” value [6] was 0%, the “Population Mitotic Cells (%)” value [6] was 66% and 25% and the “Population Normal (%)” value [6] was 100%. For the same compound, the “Population Pyknosed Nuclei (%)” value [6] was 1% and 3% and the “Population Tubulin-Different-Phenotype (%)” value [6] was 7% and 1%.

For `COc1cc(C(N)=O)ccc1Nc1ncc2c(n1)N(CCC(C)C)[C@H](C)C(=O)N2C`, the “Population Apoptotic (%)” value [7] was 87% and 56%, the “Population Fragmented Nuclei (%)” value [7] was 48% and 61% and the “Population Healthy Nuclei (%)” value [7] was 41% and 32%. The “Population Hoechst High Intensity Objects (%)” value [7] was 0%, the “Population Mitochondria Different-Phenotype (%)” value [7] was 0% and 3% and the “Population Normal (%)” value [7] was 100%. For the same compound, the “Population Pyknosed Nuclei (%)” value [7] was 9% and 5%, the “Population Tubulin-Different-Phenotype (%)” value [7] was 79% and 61% and the “Total Cell Count” value [7] was 166 and 267. For the same compound, the “Population Apoptotic (%)” value [1] was 56% and 34%, the “Population Fragmented Nuclei (%)” value [1] was 17% and 20% and the “Population Healthy Nuclei (%)” value [1] was 57% and 64%. The “Population Hoechst High Intensity Objects (%)” value [1] was 0%, the “Population Membrane Permeable-Phenotype (%)” value [1] was 7% and 15% and the “Population Mitochondria Different-Phenotype (%)” value [1] was 0% and 2%. For the same compound, the “Population Mitotic Cells (%)” value [1] was 43% and 65%, the “Population Normal (%)” value [1] was 99% and 100% and the “Population Pyknosed Nuclei (%)” value [1] was 25% and 15%. The “Population Tubulin-Different-Phenotype (%)” value [1] was 22% and 28%, the “Total Cell Count” value [1] was 148 and 165 and the “Population Apoptotic (%)” value [8] was 80% and 69%. For the same compound, the “Population Fragmented Nuclei (%)” value [8] was 54% and 72%, the “Population Healthy Nuclei (%)” value [8] was 29% and 21% and the “Population Hoechst High Intensity Objects (%)” value [8] was 0%. The “Population Membrane Permeable-Phenotype (%)” value [8] was 17% and 9%, the “Population Mitochondria Different-Phenotype (%)” value [8] was 4% and 7% and the “Population Mitotic Cells (%)” value [8] was 19% and 30%. For the same compound, the “Population Normal (%)” value [8] was 100%, the “Population Tubulin-Different-Phenotype (%)” value [8] was 78% and 65% and the “Total Cell Count” value [8] was 162 and 237. The “Population Apoptotic (%)” value [3] was 54% and 61%, the “Population Fragmented Nuclei (%)” value [3] was 13% and 27% and the “Population Healthy Nuclei (%)” value [3] was 65% and 56%. The “Population Hoechst High Intensity Objects (%)” value [3] was 0%, the “Population Membrane Permeable-Phenotype (%)” value [3] was 10% and 5% and the “Population Mitochondria Different-Phenotype (%)” value [3] was 0%. The “Population Mitotic Cells (%)” value [3] was 45% and 38%, the “Population Normal (%)” value [3] was 100% and the “Population Pyknosed Nuclei (%)” value [3] was 20% and 15%. For the same compound, the “Population Tubulin-Different-Phenotype (%)” value [3] was 10% and 14%, the “Total Cell Count” value [3] was 152 and 166 and the “Population Apoptotic (%)” value [9] was 82% and 80%. The “Population Fragmented Nuclei (%)” value [9] was 64% and 84%, the “Population Healthy Nuclei (%)” value [9] was 21% and 9% and the “Population Hoechst High Intensity Objects (%)” value [9] was 0%. For the same compound, the “Population Membrane Permeable-Phenotype (%)” value [9] was 18% and 8%, the “Population Mitochondria Different-Phenotype (%)” value [9] was 0% and 8% and the “Population Mitotic Cells (%)” value [9] was 17% and 20%. The “Population Normal (%)” value [9] was 100%, the “Population Pyknosed Nuclei (%)” value [9] was 13% and 6% and the “Population Tubulin-Different-Phenotype (%)” value [9] was 64% and 56%. For the same compound, the “Total Cell Count” value [9] was 171 and 241, the “Population Apoptotic (%)” value [5] was 68% and 46% and the “Population Fragmented Nuclei (%)” value [5] was 18% and 25%. The “Population Healthy Nuclei (%)” value [5] was 66%, the “Population Hoechst High Intensity Objects (%)” value [5] was 0% and the “Population Membrane Permeable-Phenotype (%)” value [5] was 9% and 11%. The “Population Mitochondria Different-Phenotype (%)” value [5] was 0%, the “Population Mitotic Cells (%)” value [5] was 32% and 53% and the “Population Normal (%)” value [5] was 100%. For the same compound, the “Population Pyknosed Nuclei (%)” value [5] was 15% and 8%, the “Population Tubulin-Different-Phenotype (%)” value [5] was 8% and 10% and the “Total Cell Count” value [5] was 161 and 162.
